From ChEMBL document CHEMBL4387720, “Lead generation of 1,2-dithiolanes as exon 19 and exon 21 mutant EGFR tyrosine kinase inhibitors” (Bioorg Med Chem Lett, 2019)

How the values were obtained:
[1] = molecular target: Epidermal growth factor receptor (Homo sapiens, UniProt P00533, E746-A750DEL); assay: Binding affinity to human partial length EGFR E746-A750 deletion mutant expressed in bacterial expression system by KinomeScan assay
How it was run: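 Competition binding against an immobilized active-site-directed ligand. Bound kinase is quantified by qPCR of its DNA tag. Kd values come from duplicate 11-point dose-response curves.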

[2] = molecular target: T1, Epidermal growth factor receptor (Homo sapiens, UniProt P00533, L858R); assay: Binding affinity to human partial length EGFR L858R mutant (R669 to V1011 residues) expressed in bacterial expression system by kinomescan assay
T1 sequence (P00533 25-1210 L858R limits assumed): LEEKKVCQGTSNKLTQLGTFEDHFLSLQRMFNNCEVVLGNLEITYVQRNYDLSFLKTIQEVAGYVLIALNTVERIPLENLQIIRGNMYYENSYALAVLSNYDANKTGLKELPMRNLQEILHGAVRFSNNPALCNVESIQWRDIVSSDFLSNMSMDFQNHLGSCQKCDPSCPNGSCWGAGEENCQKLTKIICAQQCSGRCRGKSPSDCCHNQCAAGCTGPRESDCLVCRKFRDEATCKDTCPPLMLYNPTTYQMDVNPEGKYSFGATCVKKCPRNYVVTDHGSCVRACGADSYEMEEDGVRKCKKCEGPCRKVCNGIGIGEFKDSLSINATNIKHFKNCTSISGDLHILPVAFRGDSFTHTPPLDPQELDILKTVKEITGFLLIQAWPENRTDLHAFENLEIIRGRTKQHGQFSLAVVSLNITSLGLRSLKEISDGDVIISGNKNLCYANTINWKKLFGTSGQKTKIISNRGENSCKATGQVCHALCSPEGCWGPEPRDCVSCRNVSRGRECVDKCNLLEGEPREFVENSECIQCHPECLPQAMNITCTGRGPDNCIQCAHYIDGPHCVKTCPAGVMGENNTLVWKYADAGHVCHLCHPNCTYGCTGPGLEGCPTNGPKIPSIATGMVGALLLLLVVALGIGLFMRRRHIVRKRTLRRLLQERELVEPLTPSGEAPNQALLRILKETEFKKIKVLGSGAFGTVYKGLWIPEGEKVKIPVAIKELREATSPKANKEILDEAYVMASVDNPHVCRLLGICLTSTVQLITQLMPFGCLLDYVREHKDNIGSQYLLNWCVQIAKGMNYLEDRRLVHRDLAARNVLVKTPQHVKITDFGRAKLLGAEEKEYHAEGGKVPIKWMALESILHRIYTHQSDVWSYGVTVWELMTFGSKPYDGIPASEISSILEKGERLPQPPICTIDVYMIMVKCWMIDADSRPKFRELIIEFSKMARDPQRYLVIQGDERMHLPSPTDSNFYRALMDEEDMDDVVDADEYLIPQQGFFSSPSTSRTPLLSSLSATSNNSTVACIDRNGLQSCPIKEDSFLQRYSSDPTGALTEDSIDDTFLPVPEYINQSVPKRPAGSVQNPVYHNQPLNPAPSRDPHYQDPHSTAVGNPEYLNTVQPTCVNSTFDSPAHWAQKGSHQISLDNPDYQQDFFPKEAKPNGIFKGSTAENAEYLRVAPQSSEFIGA
How it was run: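 Competition binding against an immobilized active-site-directed ligand; bound kinase quantified by qPCR of its DNA tag. Kd taken from duplicate 11-point dose-response curves.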

[3] = molecular target: T1, Epidermal growth factor receptor
[4] = molecular target: Epidermal growth factor receptor (Homo sapiens, UniProt P00533); assay: Inhibition of probe binding to wild type EGFR (unknown origin) using rabbit reticulate lysate system after 1 hr by luminescence assay
Chain of Epidermal growth factor receptor (Homo sapiens, UniProt P00533) (P00533 whole entry, the tested form may be a part): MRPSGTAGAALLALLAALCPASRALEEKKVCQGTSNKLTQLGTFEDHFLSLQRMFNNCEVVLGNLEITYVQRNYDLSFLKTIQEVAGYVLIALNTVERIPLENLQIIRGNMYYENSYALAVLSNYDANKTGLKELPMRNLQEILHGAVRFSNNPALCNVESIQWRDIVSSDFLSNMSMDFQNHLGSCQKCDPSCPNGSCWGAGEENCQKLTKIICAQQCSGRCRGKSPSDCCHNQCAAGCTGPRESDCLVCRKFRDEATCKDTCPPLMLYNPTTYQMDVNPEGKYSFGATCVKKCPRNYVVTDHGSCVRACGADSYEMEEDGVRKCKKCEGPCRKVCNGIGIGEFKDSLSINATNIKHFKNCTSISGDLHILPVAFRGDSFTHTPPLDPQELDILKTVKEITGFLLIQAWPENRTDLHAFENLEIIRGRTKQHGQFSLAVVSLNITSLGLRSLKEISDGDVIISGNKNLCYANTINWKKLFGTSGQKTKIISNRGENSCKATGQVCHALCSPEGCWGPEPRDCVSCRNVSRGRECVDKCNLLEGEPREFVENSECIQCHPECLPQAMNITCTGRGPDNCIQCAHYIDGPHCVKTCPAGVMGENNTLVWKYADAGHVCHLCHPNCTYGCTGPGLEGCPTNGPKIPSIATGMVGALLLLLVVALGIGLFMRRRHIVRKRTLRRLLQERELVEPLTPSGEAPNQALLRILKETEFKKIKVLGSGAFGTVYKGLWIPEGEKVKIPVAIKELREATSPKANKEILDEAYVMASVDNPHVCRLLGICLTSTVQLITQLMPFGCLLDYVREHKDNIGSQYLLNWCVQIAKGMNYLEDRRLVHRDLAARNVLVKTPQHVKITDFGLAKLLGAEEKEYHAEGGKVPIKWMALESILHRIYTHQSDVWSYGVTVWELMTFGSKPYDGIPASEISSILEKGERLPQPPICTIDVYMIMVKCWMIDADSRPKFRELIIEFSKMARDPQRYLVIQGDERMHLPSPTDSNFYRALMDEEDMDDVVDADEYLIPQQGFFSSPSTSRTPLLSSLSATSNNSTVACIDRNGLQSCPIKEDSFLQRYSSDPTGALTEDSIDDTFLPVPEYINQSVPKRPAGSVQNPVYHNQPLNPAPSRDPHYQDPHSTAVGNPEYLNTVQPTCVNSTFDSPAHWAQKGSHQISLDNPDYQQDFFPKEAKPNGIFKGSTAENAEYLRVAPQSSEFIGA

[5] = molecular target: T1, Epidermal growth factor receptor; assay: Binding affinity to human partial length EGFR L858R mutant (R669 to V1011 residues) expressed in bacterial expression system under equilibrate/3-fold dilution/eqiulibrate condition by scanKINETIC assay
How it was run: (§1)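 Binding kinetics are read from Kd values measured under four dose-response arms. Arm A is full equilibration. Arm B is equilibrate, then 3-fold dilution, then equilibrate. Arm C is partial equilibration. Arm D is predilution followed by full equilibration. Comparing the arms assesses reversibility of binding.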

[6] = molecular target: T1, Epidermal growth factor receptor; assay: Binding affinity to human partial length EGFR L858R mutant (R669 to V1011 residues) expressed in bacterial expression system under full equilibrating condition by scanKINETIC assay; how it was run: as §1
[7] = molecular target: T1, Epidermal growth factor receptor; assay: Binding affinity to human partial length EGFR L858R mutant (R669 to V1011 residues) expressed in bacterial expression system under partial equilibration condition by scanKINETIC assay; how it was run: as §1
[8] = molecular target: T1, Epidermal growth factor receptor; assay: Binding affinity to human partial length EGFR L858R mutant (R669 to V1011 residues) expressed in bacterial expression system under predilution/full equilibration condition by scanKINETIC assay; how it was run: as §1
[9] = molecular target: Receptor tyrosine-protein kinase erbB-2 (Homo sapiens, UniProt P04626); assay: Inhibition of probe binding to HER2 (unknown origin) using rabbit reticulate lysate system after 1 hr by luminescence assay
Chain of Receptor tyrosine-protein kinase erbB-2 (P04626 whole entry): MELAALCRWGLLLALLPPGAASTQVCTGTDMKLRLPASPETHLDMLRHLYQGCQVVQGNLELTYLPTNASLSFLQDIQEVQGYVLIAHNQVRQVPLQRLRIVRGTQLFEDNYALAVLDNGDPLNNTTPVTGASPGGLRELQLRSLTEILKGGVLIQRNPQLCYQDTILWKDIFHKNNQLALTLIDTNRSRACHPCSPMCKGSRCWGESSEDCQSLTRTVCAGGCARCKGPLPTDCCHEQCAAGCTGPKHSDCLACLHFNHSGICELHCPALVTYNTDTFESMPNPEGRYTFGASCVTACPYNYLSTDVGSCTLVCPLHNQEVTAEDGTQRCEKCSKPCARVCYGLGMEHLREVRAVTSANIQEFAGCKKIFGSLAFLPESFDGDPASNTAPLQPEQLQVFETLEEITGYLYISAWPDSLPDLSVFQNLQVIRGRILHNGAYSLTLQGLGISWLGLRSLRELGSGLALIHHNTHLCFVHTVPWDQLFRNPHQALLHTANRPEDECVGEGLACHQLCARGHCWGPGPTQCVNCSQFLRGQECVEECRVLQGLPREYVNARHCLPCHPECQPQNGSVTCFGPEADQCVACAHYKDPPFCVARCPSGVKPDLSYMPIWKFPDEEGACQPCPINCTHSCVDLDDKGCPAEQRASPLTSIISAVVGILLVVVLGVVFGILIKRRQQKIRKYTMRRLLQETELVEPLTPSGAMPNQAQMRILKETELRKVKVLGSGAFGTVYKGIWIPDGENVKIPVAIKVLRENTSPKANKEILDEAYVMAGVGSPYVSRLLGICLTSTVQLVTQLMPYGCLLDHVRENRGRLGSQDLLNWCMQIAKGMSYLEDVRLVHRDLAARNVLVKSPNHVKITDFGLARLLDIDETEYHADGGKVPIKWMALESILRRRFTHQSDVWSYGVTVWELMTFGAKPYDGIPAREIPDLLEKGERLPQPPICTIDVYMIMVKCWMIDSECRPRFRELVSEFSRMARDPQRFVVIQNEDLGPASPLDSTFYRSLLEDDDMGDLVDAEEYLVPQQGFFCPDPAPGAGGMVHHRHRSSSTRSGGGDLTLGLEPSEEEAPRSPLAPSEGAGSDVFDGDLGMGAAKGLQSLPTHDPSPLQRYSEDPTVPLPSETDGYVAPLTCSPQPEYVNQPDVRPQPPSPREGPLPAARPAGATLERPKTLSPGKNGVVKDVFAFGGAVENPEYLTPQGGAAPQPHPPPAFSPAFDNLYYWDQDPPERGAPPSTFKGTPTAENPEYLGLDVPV
How it was run: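 Homogeneous competition binding in rabbit reticulocyte lysate with kinase expressed in the lysate. IC50 taken from a ten-point dose-response curve; value is the average of triplicate experiments.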

Homo sapiens = species on record: Homo sapiens; assay: Selectivity ratio, ratio of IC50 for probe binding to HER2 (unknown origin) to IC50 for probe binding to EGFR L858R mutant (unknown origin)
How it was run: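 Ratio of two IC50 values measured in the rabbit reticulocyte lysate competition binding assay: HER2 and EGFR L858R. Each IC50 comes from displacement of an active-site-dependent probe, read by luminescence, with a ten-point dose-response. Each IC50 is the average of triplicate experiments.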

[10] = Half life in rat S9 fraction; type: ADME, subcellular
NCI-H322M [11] = assay: Cytotoxicity against human NCI-H322M cells assessed as reduction in measured protein incubated for 48 hrs by SRB assay; type: functional; settings: read-out: LC50 (the source's name)
How it was run: (§2)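 Tested in the NCI-60 panel with a five-dose response curve, each value the mean of 2 experiments.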

CCRF-CEM [12] = assay: cells; type: functional; settings: Homo sapiens, 48 h
MOLT-4 [13] = assay: Therapeutic index, ratio of LC50 for human MOLT4 cells to GI50 for human MOLT4 cells; type: functional
How it was run: (§3)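 NCI-60 panel screen using five-dose response curves, each value an average of 2 experiments. […] The therapeutic index is calculated as LC50/GI50 for the same cell line.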

NCI-H322M [14] = assay: cells; type: functional; settings: Homo sapiens, 48 h
NCI-H460 = assay: cells; type: functional; settings: Homo sapiens, NCI-H460, 48 h
A549 = assay: cells; type: functional; settings: Homo sapiens, A549, 48 h
NCI-H322M [15] = assay: Therapeutic index, ratio of LC50 for human NCI-H322M cells to GI50 for human NCI-H322M cells; type: functional; how it was run: as §3
CCRF-CEM [16] = assay: Cytotoxicity against human CCRF-CEM cells assessed as reduction in measured protein incubated for 48 hrs by SRB assay; type: functional; settings: read-out: LC50 (the source's name); how it was run: as §2
MOLT-4 [17] = assay: cells; type: functional; settings: Homo sapiens, MOLT-4, 48 h
CCRF-CEM [18] = assay: Therapeutic index, ratio of LC50 for human CCRF-CEM cells to GI50 for human CCRF-CEM cells; type: functional; how it was run: as §3
MOLT-4 [19] = assay: Cytotoxicity against human MOLT4 cells assessed as reduction in measured protein incubated for 48 hrs by SRB assay; type: functional; settings: MOLT-4, 48 h, read-out: LC50 (the source's name); how it was run: as §2
[20] = Half life in human S9 fraction; type: ADME, subcellular

Chain of Epidermal growth factor receptor (Homo sapiens, UniProt P00533, E746-A750DEL) (P00533 whole entry E746-A750del, looked up): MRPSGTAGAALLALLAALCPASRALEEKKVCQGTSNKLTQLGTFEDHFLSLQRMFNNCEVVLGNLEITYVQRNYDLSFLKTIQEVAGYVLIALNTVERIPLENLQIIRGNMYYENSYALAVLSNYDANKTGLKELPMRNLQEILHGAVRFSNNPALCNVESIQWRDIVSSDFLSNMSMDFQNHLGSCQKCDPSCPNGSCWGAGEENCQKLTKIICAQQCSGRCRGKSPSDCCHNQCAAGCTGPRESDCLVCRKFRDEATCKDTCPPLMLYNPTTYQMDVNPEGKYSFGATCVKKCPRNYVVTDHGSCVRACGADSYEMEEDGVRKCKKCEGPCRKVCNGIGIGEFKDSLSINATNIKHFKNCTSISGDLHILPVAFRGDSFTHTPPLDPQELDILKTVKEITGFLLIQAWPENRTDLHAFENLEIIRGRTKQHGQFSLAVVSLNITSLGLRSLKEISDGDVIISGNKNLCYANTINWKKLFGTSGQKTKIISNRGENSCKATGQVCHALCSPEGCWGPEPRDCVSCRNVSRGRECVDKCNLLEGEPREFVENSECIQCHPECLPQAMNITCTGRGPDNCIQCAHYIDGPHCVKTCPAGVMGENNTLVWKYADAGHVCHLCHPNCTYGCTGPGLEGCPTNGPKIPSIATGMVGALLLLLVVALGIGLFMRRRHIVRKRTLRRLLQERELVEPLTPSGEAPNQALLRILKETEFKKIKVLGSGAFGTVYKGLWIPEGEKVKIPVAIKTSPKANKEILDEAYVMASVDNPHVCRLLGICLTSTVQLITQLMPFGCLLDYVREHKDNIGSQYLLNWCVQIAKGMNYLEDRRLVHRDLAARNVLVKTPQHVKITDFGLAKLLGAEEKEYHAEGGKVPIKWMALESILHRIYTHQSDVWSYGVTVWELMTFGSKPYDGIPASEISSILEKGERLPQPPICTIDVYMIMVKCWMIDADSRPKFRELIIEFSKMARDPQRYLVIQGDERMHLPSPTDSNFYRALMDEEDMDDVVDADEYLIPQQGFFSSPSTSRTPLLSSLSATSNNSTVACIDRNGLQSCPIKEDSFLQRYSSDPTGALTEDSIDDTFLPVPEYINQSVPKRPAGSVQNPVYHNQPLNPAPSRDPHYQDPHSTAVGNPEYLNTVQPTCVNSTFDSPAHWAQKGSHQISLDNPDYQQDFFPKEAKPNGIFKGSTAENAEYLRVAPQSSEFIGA

Compound `CCOc1cc2ncc(C#N)c(Nc3ccc(OCc4cccc(F)c4)c(Cl)c3)c2cc1NC(=O)C(CSC(C)=O)CSC(C)=O` has a Kd [1] of 180 nM, a Kd [2] of 16 nM and an IC50 [3] of 26.8 nM. The IC50 [4] was 340 nM.

Work on `CC(=O)SCC(CSC(C)=O)C(=O)Nc1cc2c(Nc3ccc(OCc4cccc(F)c4)c(Cl)c3)c(C#N)cnc2cc1OC[C@H](O)CO` yielded a Kd [5] of 58 nM, a Kd [6] of 2.1 nM and a Kd [7] of 5.9 nM. For the same compound, the Kd [8] was 60 nM.

For `COc1cc2ncnc(Nc3ccc(OCc4cccc(F)c4)c(Cl)c3)c2cc1NC(=O)C1CSSC1`, the IC50 [3] was 6.5 nM and the IC50 [4] was 76 nM.

Compound `Cc1ccc(Oc2ccc(Nc3c(C#N)cnc4ccc(NC(=O)CC5CCSS5)cc34)cc2C)cn1` (stereo not given) has an IC50 [9] greater than 10000 nM, an IC50 [3] greater than 10000 nM and an IC50 [4] of 8630 nM.

Compound `CCOc1cc2ncc(C#N)c(Nc3ccc(F)c(Cl)c3)c2cc1NC(=O)CCCCC1CCSS1` (stereo not given) has an IC50 [3] of 420 nM.

`N#Cc1cnc2cc(OC[C@H](O)CO)c(NC(=O)C3CSSC3)cc2c1Nc1ccc(OCc2cccc(F)c2)c(Cl)c1` showed an IC50 [3] of 20 nM and an IC50 [4] of 256 nM.

Work on `N#Cc1cnc2ccc(NC(=O)C3CSSC3)cc2c1Nc1ccc(OCc2cccc(F)c2)c(Cl)c1` yielded an IC50 [3] of 199 nM.

Work on `CCOc1cc2ncc(C#N)c(Nc3ccc(F)c(Cl)c3)c2cc1NC(=O)C1CSSC1` yielded an IC50 [3] of 219 nM.

Compound `Cc1ccc(Oc2ccc(Nc3c(C#N)cnc4ccc(NC(=O)C5CSSC5)cc34)cc2C)cn1` has an IC50 [3] greater than 10000 nM and an IC50 [4] greater than 10000 nM.

`COc1cc2ncnc(Nc3ccc(Oc4ccc(C)nc4)c(C)c3)c2cc1NC(=O)C1CSSC1` showed a Ratio IC50 (Homo sapiens) of 1.4, an IC50 [9] of 590 nM and an IC50 [3] of 413 nM. It also gave an IC50 [4] of 658 nM.

Compound `CC(C)NCC(O)COc1cccc2ccccc12` (stereo not given) [PROPRANOLOL] has a half-life [10] of 27.5 min.

`CCOc1cc2ncc(C#N)c(Nc3ccc(F)c(Cl)c3)c2cc1NC(=O)CC1CCSS1` (stereo not given) gave an IC50 [3] of 300 nM.

Compound `N#Cc1cnc2cc(OC[C@@H](O)CO)c(NC(=O)C3CSSC3)cc2c1Nc1ccc(OCc2cccc(F)c2)c(Cl)c1` has a Kd [5] of 8.4 nM, a Ratio IC50 (Homo sapiens) greater than 25 and an IC50 [9] of 167 nM. For the same compound, the Kd [6] was 0.7 nM, the Kd [7] was 1.9 nM and the IC50 [3] was 9 nM. The IC50 [4] was 125 nM and the Kd [8] was 16 nM.

In the case of `N#Cc1cnc2ccc(NC(=O)CC3CCSS3)cc2c1Nc1ccc(OCc2cccc(F)c2)c(Cl)c1` (stereo not given), the Ratio IC50 (Homo sapiens) is reported as greater than 25, the IC50 [9] is reported as 730 nM and the IC50 [3] is reported as 36 nM. It also gave an IC50 [4] of 164 nM.

For `COc1cc2ncnc(Nc3ccc(Oc4ccc(C)nc4)c(C)c3)c2cc1NC(=O)CC1CCSS1` (stereo not given), the CC50 (NCI-H322M [11]) was greater than 50 µM, the GI50 (CCRF-CEM [12]) was 220 nM and the TI (MOLT-4 [13]) was 16.2. The GI50 (NCI-H322M [14]) was 1070 nM, the GI50 (NCI-H460) was 110 nM and the GI50 (A549) was 760 nM. It also gave a TI (NCI-H322M [15]) greater than 46.7, a CC50 (CCRF-CEM [16]) greater than 50 µM and a GI50 (MOLT-4 [17]) of 160 nM. The TI (CCRF-CEM [18]) was greater than 227 and the CC50 (MOLT-4 [19]) was greater than 2600 nM.

In the case of `O=c1ccc2ccc(O)cc2o1` [UMBELLIFERONE], the half-life [20] is reported as 26.6 min.

With `COc1cc2ncnc(Nc3ccc(OCc4cccc(F)c4)c(Cl)c3)c2cc1NC(=O)CC1CCSS1` (stereo not given) the IC50 [3] was 5.8 nM and the IC50 [4] was 25 nM.

For `CCOc1cc2ncc(C#N)c(Nc3ccc(OCc4cccc(F)c4)c(Cl)c3)c2cc1NC(=O)CCCCC1CCSS1` (stereo not given), the Kd [2] was 32 nM, the IC50 [3] was 33 nM and the IC50 [4] was 730 nM.

For `CCOc1cc2ncc(C#N)c(Nc3ccc(OCc4cccc(F)c4)c(Cl)c3)c2cc1NC(=O)C1CSSC1`, the Ratio IC50 (Homo sapiens) was greater than 25, the Kd [1] was 110 nM and the IC50 [9] was 730 nM. For the same compound, the IC50 [3] was 18 nM and the IC50 [4] was 210 nM.
